Most compounds without a hit are left out; they make up all but 3.7% or so of the library.
KCNQ1 block = human KCNQ1 channel inhibition. P51787. CHO-K1 KCNQ1, FluxOR thallium flux fluorescence; stronger effect = higher value. B-score at 10 µM. 310,000 tested, 1.3% active. AID 2642;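 active = compounds whose thallium flux B-score, printed positive for inhibition, exceeds three library SD while starting fluorescence stays within three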;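 note: channel opened by potassium depolarization with thallium stimulus after 20 min compound exposure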
Target sequence (P51787 whole entry, looked up): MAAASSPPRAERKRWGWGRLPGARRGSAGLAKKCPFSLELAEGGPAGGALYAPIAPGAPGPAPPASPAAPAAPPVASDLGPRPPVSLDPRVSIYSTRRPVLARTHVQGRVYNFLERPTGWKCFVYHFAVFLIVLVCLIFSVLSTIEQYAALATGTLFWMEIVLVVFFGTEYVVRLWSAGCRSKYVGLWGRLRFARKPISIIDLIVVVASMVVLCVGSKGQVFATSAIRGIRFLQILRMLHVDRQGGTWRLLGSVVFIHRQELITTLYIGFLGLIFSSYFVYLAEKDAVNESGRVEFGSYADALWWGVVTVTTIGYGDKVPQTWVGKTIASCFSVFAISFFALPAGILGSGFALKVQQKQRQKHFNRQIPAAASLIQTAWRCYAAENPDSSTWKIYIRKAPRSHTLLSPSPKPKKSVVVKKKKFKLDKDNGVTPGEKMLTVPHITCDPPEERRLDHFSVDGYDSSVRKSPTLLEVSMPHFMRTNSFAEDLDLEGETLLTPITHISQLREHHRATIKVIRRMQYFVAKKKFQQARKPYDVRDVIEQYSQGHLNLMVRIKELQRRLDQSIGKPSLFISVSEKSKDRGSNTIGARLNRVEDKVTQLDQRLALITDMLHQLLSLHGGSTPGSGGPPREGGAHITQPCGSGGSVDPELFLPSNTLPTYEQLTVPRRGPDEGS
KCNQ1 act = potentiators or activators of human KCNQ1 potassium channel. P51787. CHO-K1 KCNQ1, thallium flux FluxOR fluorescence; stronger effect = higher value. B-score at 10 µM. 310,000 tested, 0.35% active. AID 2648;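 active = fluorescence ratio B-score, a plate-corrected score, at least three library SD, with initial intensity B-score within 5 SD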
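Material: CHO-K1 cells stably expressing KCNQ1. Medium: assay buffer for compound exposure, DMSO matched across wells. Reagent: K+/Tl+ depolarizing stimulus. Compound dosing: single-concentration screen. Times: 37 °C overnight plating, 90-min dark dye load, 20-min compound pretreatment. Technique: FluxOR Tl+ flux fluorescence.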
KCNK3 block = human KCNK3 channel inhibition, primary screen; O14649; CHO-KCNK3 thallium flux, FluxOR fluorescence; stronger effect = lower value; B-score at 10 µM; 340,000 tested, 0.84% active; AID 602410;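 active = B-score under library mean minus 4 SD, starting fluorescence ratio at most library mean plus 5 SD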;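 note: more negative B-score means stronger inhibition of thallium flux through KCNK3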
Kir21 block = blocks the mouse Kir2.1 inward-rectifier potassium channel; P35561; HEK293-Kir2.1, FluxOR thallium flux fluorescence; stronger effect = lower value; B-score at 10 µM; 310,000 tested, 0.85% active; AID 1672;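 active = fluorescence ratio B-score at or below minus 3 SD of library scores, with starting-brightness B-score within 2 SD, cut at about -4.2 in these data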;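 note: channel flux triggered by added potassium and thallium sulfate stimulus; B-score of peak minus minimum fluorescence over baseline after thallium stimulus; more negative B-score means stronger Kir2.1 block with less thallium influx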
KCNK9 block = blocks the human KCNK9 two-pore domain potassium channel. HEK293 KCNK9, FluxOR thallium flux fluorescence; stronger effect = lower value. Q9NPC2. 310,000 tested, 1.2% active. B-score at 10 µM;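 active = ratio B-score over 3 SD below the library mean, with starting fluorescence within 5 SD of its mean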;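 note: negative B-score means less thallium flux so channel inhibition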
hERG rescue = hERG (human) protection from proarrhythmic block; CHO-hERG, FluxOR thallium flux, dofetilide IC70 present; activation (rescue from dofetilide block), less the hit threshold, % at 10 µM; 310,000 tested, 0.51% active; AID 1511;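 active = activation above the mean of controls blocked by dofetilide plus 5 SD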;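 note: thallium influx through hERG after potassium depolarization seen as dye fluorescence rise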
Numbers stand for hits; . = inactive; / = no result shown.

SMILES | KCNQ1 block | KCNQ1 act | KCNK3 block | Kir21 block | KCNK9 block | hERG rescue
CCc1cccc(CC)c1NC(=S)NCC(c1cccnc1)N(C)C (centres undefined) | . | . | . | . | . | .
COc1cc(NC(=S)N2CCC(C(O)(c3ccccc3)c3ccccc3)CC2)cc(OC)c1 | . | 23 | . | . | . | .
S=C(NCC1CCCCC1)Nc1cccnc1 | . | . | . | . | . | .
Cc1ccc(C(=O)OCC(=O)c2c[nH]c3ccccc23)cc1S(=O)(=O)N1CCOCC1 | / | / | . | / | / | /
O/N=C/c1cc(Cl)ccc1OCc1cccc2ccccc12 | 7 | . | / | . | -11 | .
C[C@@H]1CN(Cc2nc(-c3cnccn3)no2)C[C@H](C)O1 | . | . | . | . | . | 7.4
Cc1nn(-c2ccccc2)c(Cl)c1/C=C1\SC(=S)NC1=O | . | 28 | . | . | . | 19
CC(=O)c1cccc(NC(=O)C(C)OC(=O)Cc2c[nH]c3ccccc23)c1 (centres undefined) | . | . | . | . | . | .
Cc1nc(-c2ccc(F)cc2)c(CC(=O)N2CCN(S(=O)(=O)c3cccc(Cl)c3)CC2)s1 | . | . | . | . | . | .
O=C(Cc1cccs1)Nc1cccc(-c2nc3cc4ccccc4cc3[nH]2)c1 | 9 | . | . | . | . | .
C=CCn1c(SC/C=C/c2ccccc2)nnc1-c1sc(N)nc1C | . | . | . | -5.7 | . | .
CCc1ccc(OCc2ccc(C(=O)OC)o2)cc1 | . | . | . | . | . | .
COC(CN1CCc2c(C)nc3c(C#N)cnn3c21)OC | . | . | . | . | . | 6.3
CC(C)(C)NC(=O)NC(=O)COC(=O)c1c(F)cccc1Cl | . | . | . | . | . | .
CCN(CC(=O)Nc1ccc(OC)cc1)CC(=O)N1CC(=O)Nc2ccccc21 | / | / | . | / | / | /
CNC[C@H]1Oc2ccc(NC(=O)Nc3ccccc3)cc2CC(=O)N([C@H](C)CO)C[C@H]1C | / | / | . | / | / | /
CC(OC(=O)c1cc2c(ccc3ccccc32)oc1=O)c1nc2ccccc2s1 (centres undefined) | 9 | . | . | . | . | .
Cc1ccc(C23CC4CC(CC(CN)(C4)C2)C3)cc1 | . | . | . | -5.9 | . | .
CC1CCCC(NS(=O)(=O)c2cccc3nsnc23)C1C (centres undefined) | . | . | . | . | . | .
COc1cccc(NC(=O)NCc2ccccc2Cl)c1 | . | . | . | . | . | .
Cc1ccc(C(C)C)c(OCCNCc2ccccc2)c1 | . | . | . | -8.8 | . | .
Cc1ccc(S(=O)(=O)N2CCC(C(=O)NCCCn3ccnc3)CC2)cc1 | . | . | . | . | . | .
COc1cc(/C=C2/C(=N)N3C(=NC2=O)SN=C3S(C)(=O)=O)ccc1OS(=O)(=O)c1ccccc1 | . | . | / | . | . | .
O=C(Nc1cc(Oc2ccc(Cl)cc2)cc([N+](=O)[O-])c1)c1ccco1 | . | . | . | . | -7 | .
Cc1cccc(CN(CC(=O)N/N=C/c2ccco2)S(=O)(=O)c2ccc(Cl)cc2)c1 | 9 | . | . | . | . | .
SMILES | KCNQ1 block | KCNQ1 act | KCNK3 block | Kir21 block | KCNK9 block | hERG rescue
COc1cccc(CC(=O)Nc2nc(-c3ccc(F)c(F)c3)cs2)c1 | . | . | . | . | . | .
CC12CN(NC(=O)c3ccccc3F)C3(C#N)CC1CCC23C (centres undefined) | . | . | . | . | . | .
CCOc1ccc(C(=O)n2cc(C(=O)OC)c3ccccc32)cc1OCC | . | . | . | . | . | .
CC(NC(=O)C1CC1)C(c1cccs1)N1CCOCC1 (centres undefined) | . | . | . | . | . | .
O=c1c2ccccc2c(C=NCCCN2CCOCC2)c(O)n1Cc1ccccc1 | . | . | . | -5.8 | . | .
COc1ccccc1C(CCNCc1ccccc1)c1ccc(OC(C)C)cc1 (centres undefined) | . | . | . | -6.3 | . | .
COc1ccc(S(=O)(=O)N2CCSC2c2ccccc2)cc1 (centres undefined) | . | . | . | . | . | .
COc1ccc(NC(=S)NCCc2ccccc2OC)c(OC)c1 | . | . | . | -5.7 | . | .
CCOC(=O)Cc1csc(NC(=O)Nc2ccc(C)cc2)n1 | . | . | . | . | . | .
O=C1C=C(Nc2cccnc2)c2ccccc2C1=O | / | / | . | / | / | /
COc1ccccc1NC(=O)Cn1c(C)nc2c(sc(=S)n2Cc2ccco2)c1=O | . | . | . | . | . | .
Cc1nc(SCC(=O)NCC2CCCO2)c2c3c(sc2n1)CCCC3 (centres undefined) | . | 13 | . | . | . | 15
CC(CCc1ccccc1)NC(=O)CCc1cn(C)c2ccccc12 (centres undefined) | . | . | . | -5.6 | . | .
O=C(O)c1cc(-c2cccc([N+](=O)[O-])c2)n[nH]1 | . | . | . | . | . | 49
CCOC(=O)c1ccc([N+](=O)[O-])c(CS(=O)(=O)c2ccc(Cl)cc2)c1 | . | . | . | . | . | .
Cc1cc(C=O)c2c(c1)C=CC1(Oc3ccccc3C(=O)N1C)O2 (centres undefined) | . | . | / | . | . | 21
O=C(CSc1nc2ccccc2s1)c1cc2ccccc2o1 | . | . | . | . | . | .
COCC1CCN(Cc2nc(-c3ccc(OC)cc3)no2)CC1 | . | . | . | . | . | .
CSCCC(NC(=O)c1ccc([N+](=O)[O-])cc1Cl)C(=O)OCC(=O)C12CC3CC(CC(C3)C1)C2 (centres undefined) | . | . | . | . | . | 38.8
O=C(OCCc1cc2ccccc2c(=O)o1)c1cccc(Br)c1 | / | / | -8.8 | / | / | /
CC(C)c1cccc(C(C)C)c1OCCCCCN1CCOCC1 | . | . | . | -5.11 | . | .
CCc1nc(N2CCCCC2)c2oc3ccccc3c2n1 | . | . | . | . | . | .
O=C(CSc1ccccc1)NN1C(=O)c2ccccc2C1=O | . | . | . | . | . | .
Cc1c(C(Nc2ccccn2)c2ccc(Cl)cc2)c(=O)n(-c2ccccc2)n1C (centres undefined) | . | . | . | . | -6.6 | .
COc1ccc(CNCC(O)(c2ccccc2)c2ccc(Cl)cc2)cc1 (centres undefined) | . | . | . | -5.9 | . | .
Cc1ccc(OCC(=O)NNC(=O)C(=O)NC(C)(C)C)cc1 | . | 8 | . | . | . | .

Compound activity from PubChem BioAssay.
